In brackets after ≈: the same amount, converted by molar mass. Activity calls are given as the source filed them. The rule behind the calls is not given here.
Key:
[1] = Stability of the compound in pH 4 buffer solution at 100 uM after 180 hrs by HPLC analysis; format: physicochemical; details: read-out: Stability
[2] = Cytotoxicity against human H9 cells assessed as reduction in cell viability after 7 days by MTT assay; format: cell-based
Summary of the method: (§1)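 MTT viability assay. H9 at 4×10^4 cells/well or PHA-stimulated PBMCs at 5×10^5 cells/well were incubated with serially diluted compound at 37 °C, 5% CO2 for seven days before MTT read-out. CC50 was calculated; mean ± standard deviation of three separate experiments.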

[3] = system: Human immunodeficiency virus 1; experiment: Antiviral activity against HIV1 subtype B NL4-3 infected in human H9 cells assessed as reduction in p24 level after 7 days by ELISA; format: functional, cell-based; details: Human immunodeficiency virus 1, subtype B NL4-3, H9, 168 h
Summary of the method: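 H9 cells infected with NL4-3 at MOI 0.03 for 2 h, washed three times, then seeded at 4×10^4 cells/well with serially diluted compound. Incubated 7 days; supernatant p24 measured by in-house ELISA and EC50 calculated. Three separate experiments, mean ± standard deviation.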

[4] = Therapeutic index, ratio of CC50 for human H9 cells to EC50 for HIV1 subtype B NL4-3 infected in human H9 cells
Summary of the method: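 Ratio of CC50 to EC50, both measured in H9 cells: MTT cytotoxicity over seven days, and p24 ELISA after 7 days of NL4-3 infection at MOI 0.03.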

[5] = Aqueous solubility in water after 24 to 72 hrs by HPLC based shake flask method; format: physicochemical
Summary of the method: (§2)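 Equilibrium shake-flask solubility: excess compound placed in water, methanol, ethanol, acetonitrile, ethyl acetate or acetone and shaken 24-72 h at 25 °C. Filtered through 0.22 μm membrane, diluted, and quantified by HPLC on a C18 column with methanol/water 70/30 mobile phase and UV 251 nm. n=3, mean ± SD.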

[6] = Stability of the compound in pH 7 buffer solution at 100 uM up to 168 hrs by HPLC analysis; format: physicochemical; details: pH 7, 168 h
Summary of the method: (§3)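 Compound added to pH 4, 7 or 9 buffers at 100 μM final and shaken at 100 rpm, 37 °C. Sampled at 0–168 h (pH 4 and 7) or 0–15 h (pH 9) and analysed by HPLC on C18 with acetonitrile/water containing 0.1% triethylamine (70/30) and UV 248 nm.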

[7] = Drug degradation in pH 9 buffer solution at 100 uM after 15 hrs by HPLC analysis; summary of the method: as §3
Liver = experiment: Prodrug activation in human liver microsomes assessed as 2-Amino-N-(2-methoxyphenyl)-6-((4-nitrophenyl)sulfonyl)benzamide formation at 1.5 mg/ml after 20 mins in presence of NADPH by HPLC analysis; format: microsome
Summary of the method: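 Prodrug (1.5 mg/mL stock, 1.5 μL) incubated with human liver microsomes in 0.1 M phosphate buffer pH 7.4 with NADPH-generating system at 37 °C for 0, 5, 10, 15, 20 and 40 min. Stopped with methanol, centrifuged, supernatant dried under nitrogen, redissolved in mobile phase, analysed by HPLC and HPLC-MS.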

Plasma = experiment: Protein binding in Sprague-Dawley rat plasma up to 30 ug/ml after 2 hrs by HPLC analysis; format: ADME, cell-free
Summary of the method: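 Heparinized arterial plasma from male and female Sprague-Dawley rats incubated with compound at final 30, 20 or 5 μg/mL, 37 °C for 2 h. Free drug separated by 30 kD ultrafiltration (2000 g, 4 °C, 15 min) and measured by HPLC with UV 251 nm; binding = (Dt − Df)/Dt × 100%.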

[8] = system: Human immunodeficiency virus 1; experiment: Inhibition of HIV1 Vif expressed in TREX-hVif-15 cells co-expressing EYFP-N1-tagged human A3G assessed as reduction in Vif-mediated A3G degradation after 48 hrs by flow cytometry; format: cell-based
Summary of the method: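 TREX-hvif-15 cells, in which Vif is under Tet-On control, were plated at 2×10^5 cells/well and grown overnight. At about 80% confluence they were transfected with EYFP-N1-hA3G. After 6 h the cells were washed, and compounds at varied concentrations were added together with doxycycline to induce Vif. Cells were trypsin-harvested 48 h post-transfection, and EYFP-positive cells were measured by flow cytometry. The no-Vif condition was set to 100%.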

[9] = system: Human immunodeficiency virus 1; experiment: Inhibition of HIV1 Vif expressed in TREX-hVif-15 cells co-expressing HA-tagged A3G assessed as reduction in Vif-mediated A3G degradation by measuring increase in A3G expression after 48 hrs by Western blot method; format: cell-based
Summary of the method: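 TREX-hvif-15 cells were plated at 2×10^5 cells/well and transfected at about 80% confluence with pcDNA3.1-APOBEC3G-HA. At 6 h they were washed and given fresh DMEM/10% FBS, graded compound concentrations, and 0.1 µg/mL doxycycline to induce Vif. Total protein was extracted 48 h post-transfection, and HA tag, Vif and β-actin were read by western blot.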

[10] = Cytotoxicity against human PBMC assessed as reduction in cell viability after 7 days by MTT assay; format: cell-based; summary of the method: as §1
[11] = system: Human immunodeficiency virus 1; experiment: Antiviral activity against HIV1 subtype B/C isolate KM018 infected in human PBMC assessed as reduction in p24 level after 7 days by ELISA; format: functional; details: Human immunodeficiency virus 1, subtype B/C isolate KM018, 168 h
[12] = system: Human immunodeficiency virus 1; experiment: Antiviral activity against HIV1 subtype B isolate SF162 infected in human PBMC assessed as reduction in p24 level after 7 days by ELISA; format: functional; details: Human immunodeficiency virus 1, subtype B isolate SF162, 168 h
[13] = system: Human immunodeficiency virus 1; experiment: Antiviral activity against HIV1 subtype CRF01-AE isolate TC-1 infected in human PBMC assessed as assessed as reduction in p24 level after 7 days by ELISA; format: functional; details: Human immunodeficiency virus 1, subtype CRF01-AE isolate TC-1, 168 h
[14] = system: Human immunodeficiency virus 1; experiment: Antiviral activity against HIV1 subtype CRF01-AE isolate WAN infected in human PBMC assessed as assessed as reduction in p24 level after 7 days by ELISA; format: functional; details: Human immunodeficiency virus 1, subtype CRF01-AE isolate WAN, 168 h
[15] = Solubility in methanol after 24 to 72 hrs by HPLC based shake flask method; format: physicochemical; summary of the method: as §2
[16] = Solubility in ethanol after 24 to 72 hrs by HPLC based shake flask method; format: physicochemical; summary of the method: as §2
[17] = Solubility in acetonitrile after 24 to 72 hrs by HPLC based shake flask method; format: physicochemical; summary of the method: as §2
[18] = Solubility in ethylacetate after 24 to 72 hrs by HPLC based shake flask method; format: physicochemical; summary of the method: as §2
[19] = Solubility in acetone after 24 to 72 hrs by HPLC based shake flask method; format: physicochemical; summary of the method: as §2
[20] = system: Human immunodeficiency virus 1; experiment: Inhibition of HIV1 NL4-3 Vif expressed in 293T cells co-expressing HA-tagged A3G assessed as reduction in Vif-mediated A3G degradation by measuring increase in A3G expression after 48 hrs by Western blot method; format: cell-based
Summary of the method: (§4)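 293T cells were plated at 2×10^5 cells/well, grown overnight, and co-transfected at about 80% confluence with pcDNA3.1-APOBEC3G-HA and pNL4-3 (Lipofectamine 2000). Medium was replaced at 6 h with DMEM/10% FBS, then compounds were added at a range of concentrations for 48 h. HA tag, Vif, p24 and β-actin (internal control) in total lysates were read by western blot.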

[21] = system: Human immunodeficiency virus 1; experiment: Antiviral activity against HIV1 NL4-3 infected in 293T cells expressing HA-tagged A3G assessed as reduction in Vif expression after 48 hrs by Western blot method; format: functional, cell-based; summary of the method: as §4
[22] = 1-octanol/water partition co-efficient, log P of the compound after 2 hrs by shake-flask method; format: physicochemical
Summary of the method: (§5)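 Octanol and water mutually pre-saturated 24 h at 37 °C; excess compound dissolved in octanol phase by sonication, centrifuged, supernatant mixed 1:1 (v/v) with aqueous phase. Shaken at 120 rpm, 37 °C for 2, 4 or 7 h; phases separated by centrifugation and quantified by HPLC, in triplicate. Log P = lg(Co/Cw).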

[23] = 1-octanol/water partition co-efficient, log P of the compound after 4 hrs by shake-flask method; format: physicochemical; summary of the method: as §5
[24] = 1-octanol/water partition co-efficient, log P of the compound after 7 hrs by shake-flask method; format: physicochemical; summary of the method: as §5
[25] = N-octanol/water partition co-efficient, log P of the compound in octanol to water phase ratio of 1:1 up to 7 hrs by shake-flask method; format: physicochemical
[26] = N-octanol/water partition co-efficient, log P of the compound in octanol to water phase ratio of 1:4 up to 7 hrs by shake-flask method; format: physicochemical
[27] = N-octanol/water partition co-efficient, log P of the compound in octanol to water phase ratio of 1:9 up to 7 hrs by shake-flask method; format: physicochemical
[28] = system: Human immunodeficiency virus 1; experiment: Antiviral activity against HIV1 isolate TC-1 infected in human PBMC assessed as inhibition of p24 expression up to 20 uM after 7 days by Western blot method
[29] = system: Human immunodeficiency virus 1; experiment: Antiviral activity against HIV1 isolate TC-1 infected in human PBMC expressing HA-tagged A3G assessed as downregulation of Vif expression after 7 days by Western blot method
[30] = system: Human immunodeficiency virus 1; experiment: Inhibition of HIV1 isolate TC-1 Vif infected in […]-stimulated human PBMC expressing HA-tagged A3G assessed as reduction in Vif-mediated A3G degradation up to 20 uM after 7 days by Western blot method

`COc1ccccc1NC(=O)c1c(NC(=O)CN)cccc1S(=O)(=O)c1ccc([N+](=O)[O-])cc1` gave a remaining at 180 h, 100 µM [1] of 50%, a CC50 at 168 h [2] of 196 µM and an EC50 [3] of 0.248 µM. For the same compound, the “Ratio CC50/EC50” value [4] was 790, the solubility thermodynamic [5] was 1730 µg/mL (≈ 3.57 mM) and the Stability [6] was “Stable”. The Drug degradation [7] was > 90% and the Drug metabolism (Liver) was “Metabolite_Detected”.

In the case of `COc1ccccc1NC(=O)c1c(N)cccc1S(=O)(=O)c1ccc([N+](=O)[O-])cc1`, the PPB (Plasma) is reported as “Active”, the CC50 at 168 h [2] is reported as ≥ 462 µM and the EC50 [3] is reported as 1.4 to 1.54 µM. For the same compound, the “Ratio CC50/EC50” value [4] was 300, the inhibition [8] was “Dose-dependent effect” and the inhibition [9] was “Dose-dependent effect”. For the same compound, the CC50 at 168 h [10] was > 468 µM, the EC50 [11] was 17.8 µM and the EC50 [12] was 17.8 µM. The EC50 [13] was 0.522 µM, the EC50 [14] was 2.95 µM and the solubility thermodynamic [5] was 0.66 µg/mL (≈ 0.00154 mM). The solubility thermodynamic [15] was 814 µg/mL (≈ 1.9 mM), the solubility thermodynamic [16] was 284 µg/mL (≈ 0.664 mM) and the solubility thermodynamic [17] was 9090 µg/mL (≈ 21.3 mM). For the same compound, the solubility thermodynamic [18] was 4380 µg/mL (≈ 10.2 mM), the solubility thermodynamic [19] was 22400 µg/mL (≈ 52.4 mM) and the inhibition [20] was “Dose-dependent effect”. The Activity [21] was “Dose-dependent effect”, the logP at 2 h [22] was 2.41 and the logP at 4 h [23] was 2.4. It also gave a logP at 7 h [24] of 2.4, a logP at 7 h [25] of 2.4 and a logP at 7 h [26] of 2.53. For the same compound, the logP at 7 h [27] was 2.55, the inhibition [28] was “Active” and the Activity [29] was “Active”. For the same compound, the inhibition [30] was “Active”.
